According to ChEMBL document CHEMBL1134377, “New synthesis of benzo-delta-carbolines, cryptolepines, and their salts: in vitro cytotoxic, antiplasmodial, and antitrypanosomal activities of delta-carbolines, benzo-delta-carbolines, and cryptolepines” (J Med Chem, 2001):
Counter-ions that a name gives are not always drawn.

Test system: L6
Assay: In vitro cytotoxicity against L6 cells
Assay type: functional, cell-based, Rattus norvegicus
Conditions: Rattus norvegicus, L6

Row | SMILES | IC50 [µM]
1 | c1ccc(-c2c[nH]c3c4ccccc4nc-3c2)nc1 | 204
2 | Cn1c2c3ccccc3nc-2c(-c2ccccc2)c2ccccc21 | 5.5
3 | c1ccc(-c2c[nH]c3c4ccccc4nc-3c2)cc1 | 37.2
4 | CCc1cc[nH]c2c3ccccc3nc1-2 | 44.9
5 | Nc1ccccc1-c1cc[nH]c2c3ccccc3nc1-2 | 16.2
6 | O=C(c1c2nc3ccccc3c-2[nH]c2ccccc12)c1c2nc3ccccc3c-2[nH]c2ccccc12 | 15.2
7 | CCc1c2ccccc2[n+](C)c2c1[nH]c1ccccc12.O=S(=O)([O-])C(F)(F)F | 6.8
8 | CCc1c2nc3ccccc3c-2n(C)c2ccccc12 | 5.9
9 | c1ccc2nc(-c3c[nH]c4c5ccccc5nc-4c3)ccc2c1 | 22.7
10 | C[n+]1c2ccccc2c(-c2ccccc2)c2[nH]c3ccccc3c21.O=S(=O)([O-])C(F)(F)F | 6.8
11 | c1ccc2nc3c(cc2c1)[nH]c1ccccc13 [QUINDOLINE] | 48.6

Same assay, conditions: l6

Row | SMILES | IC50 [µM]
12 | C[n+]1cccc2[nH]c3ccccc3c21.O=S(=O)([O-])C(F)(F)F | > 150

Test system: not listed separately
Assay: In vitro cell survival assay on cancer KB cell lines
Assay type: functional, cell-based, Homo sapiens
Conditions: Homo sapiens, KB
In short: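 KB oral epidermoid carcinoma cells in MEM with 10% FCS, 25 000 cells/well; serial dilutions (DMSO or water) added at plating; 3 days at 37 °C, 5% CO2; viability by neutral red uptake 8-16 h, SDS lysis, absorbance 540 nm.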

Row | SMILES | IC50 [µM]
13 | Cc1c2ccccc2[n+](C)c2c1[nH]c1ccccc12 | 0.42
14 | CCc1c2ccccc2[n+](C)c2c1[nH]c1ccccc12 | 1.5
15 | c1ccc(-c2c3nc4ccccc4c-3[nH]c3ccccc23)cc1 | > 100
16 | CC(C)c1c2ccccc2[n+](C)c2c1[nH]c1ccccc12 | 9.25
17 | Cn1c2c3ccccc3nc-2c(-c2ccccc2)c2ccccc21 | 0.75
18 | CC(C)c1c2nc3ccccc3c-2[nH]c2ccccc12 | 57
19 | CCc1c2nc3ccccc3c-2n(C)c2ccccc12 | 0.7
20 | C[n+]1c2ccccc2cc2[n-]c3ccccc3c21 [CRYPTOLEPINE] | 1.5
21 | c1ccc2nc3c(cc2c1)[nH]c1ccccc13 [QUINDOLINE] | 45

Same assay, conditions: kb

Row | SMILES | IC50 [µM]
22 | C[n+]1c2ccccc2cc2[n-]c3ccccc3c21 [CRYPTOLEPINE HYDROCHLORIDE] | 1.75

Test system: Plasmodium falciparum
Assay: Antiplasmodial activity against chloroquine-resistant Plasmodium falciparum K1
Assay type: functional, organism-based
Conditions: not given
In short: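 K1 strain kept in continuous culture on human erythrocytes. Asynchronous cultures (1% parasitemia, 1% final hematocrit) exposed to serial dilutions of drug (DMSO stocks; final DMSO ≤0.2%) for 24 h at 37 °C. 0.5 µCi [3H]hypoxanthine per well was then added for a further 24 h. Inhibition is incorporation versus untreated controls on the same plate. IC50 taken from concentration-response curves, mean ± SD of several independent experiments.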

Row | SMILES | IC50 [µM]
23 | C[n+]1cccc2[nH]c3ccccc3c21.O=S(=O)([O-])C(F)(F)F | 1.5

Same assay, conditions: Plasmodium falciparum

Row | SMILES | IC50 [µM]
24 | Clc1c2nc3ccccc3c-2[nH]c2ccccc12 | 74.6
25 | c1ccc(-c2c[nH]c3c4ccccc4nc-3c2)nc1 | 22.1
26 | Cn1c2c3ccccc3nc-2c(-c2ccccc2)c2ccccc21 | 1.1
27 | c1ccc(-c2c[nH]c3c4ccccc4nc-3c2)cc1 | 129
28 | CCc1cc[nH]c2c3ccccc3nc1-2 | 66.8
29 | Nc1ccccc1-c1cc[nH]c2c3ccccc3nc1-2 | 23.9
30 | O=C(c1c2nc3ccccc3c-2[nH]c2ccccc12)c1c2nc3ccccc3c-2[nH]c2ccccc12 | 6.4
31 | CCc1c2ccccc2[n+](C)c2c1[nH]c1ccccc12.O=S(=O)([O-])C(F)(F)F | 0.48
32 | CCc1c2nc3ccccc3c-2n(C)c2ccccc12 | 1.1
33 | c1ccc2nc(-c3c[nH]c4c5ccccc5nc-4c3)ccc2c1 | 14.2
34 | C[n+]1c2ccccc2c(-c2ccccc2)c2[nH]c3ccccc3c21.O=S(=O)([O-])C(F)(F)F | 1.1
35 | c1ccc2nc3c(cc2c1)[nH]c1ccccc13 [QUINDOLINE] | 36.2

Test system: Plasmodium falciparum
Assay: Selectivity index against Plasmodium falciparum
Assay type: functional
Conditions: not given

Row | SMILES | IS
36 | Clc1c2nc3ccccc3c-2[nH]c2ccccc12 | 1.7
37 | c1ccc(-c2c[nH]c3c4ccccc4nc-3c2)nc1 | 9.2
38 | Cn1c2c3ccccc3nc-2c(-c2ccccc2)c2ccccc21 | 5.5
39 | c1ccc(-c2c[nH]c3c4ccccc4nc-3c2)cc1 | 0.3
40 | CCc1cc[nH]c2c3ccccc3nc1-2 | 0.7
41 | Nc1ccccc1-c1cc[nH]c2c3ccccc3nc1-2 | 0.7
42 | O=C(c1c2nc3ccccc3c-2[nH]c2ccccc12)c1c2nc3ccccc3c-2[nH]c2ccccc12 | 2.4
43 | CCc1c2ccccc2[n+](C)c2c1[nH]c1ccccc12.O=S(=O)([O-])C(F)(F)F | 14.1
44 | C[n+]1cccc2[nH]c3ccccc3c21.O=S(=O)([O-])C(F)(F)F | >100
45 | CCc1c2nc3ccccc3c-2n(C)c2ccccc12 | 5.5
46 | c1ccc2nc(-c3c[nH]c4c5ccccc5nc-4c3)ccc2c1 | 1.6
47 | C[n+]1c2ccccc2c(-c2ccccc2)c2[nH]c3ccccc3c21.O=S(=O)([O-])C(F)(F)F | 6.2
48 | c1ccc2nc3c(cc2c1)[nH]c1ccccc13 [QUINDOLINE] | 1.3

Test system: Trypanosoma cruzi
Assay: Antitrypanosomal activity against (Trypanosoma cruzi) trypomastigotes (concentration of compound tested on trypomastigote motility)
Assay type: functional, organism-based
Conditions: not given
In short: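 Tulahuen LacZ clone 4 trypomastigotes harvested from infected murine L6 muscle cell cultures; 2-fold drug dilutions from 200 to 1.5 µM, 48 h; motility scored by microscopy; value is concentration with no detectable motility effect, mean of 2 independent experiments.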

Row | SMILES | IC50 [µM]
49 | C[n+]1cccc2[nH]c3ccccc3c21.O=S(=O)([O-])C(F)(F)F | 100

Same assay, conditions: Trypanosoma cruzi

Row | SMILES | IC50 [µM]
50 | Clc1c2nc3ccccc3c-2[nH]c2ccccc12 | 50
51 | c1ccc(-c2c[nH]c3c4ccccc4nc-3c2)nc1 | 50
52 | Cn1c2c3ccccc3nc-2c(-c2ccccc2)c2ccccc21 | 1.5
53 | c1ccc(-c2c[nH]c3c4ccccc4nc-3c2)cc1 | 200
54 | CCc1cc[nH]c2c3ccccc3nc1-2 | 50
55 | Nc1ccccc1-c1cc[nH]c2c3ccccc3nc1-2 | 50
56 | O=C(c1c2nc3ccccc3c-2[nH]c2ccccc12)c1c2nc3ccccc3c-2[nH]c2ccccc12 | 100
57 | CCc1c2ccccc2[n+](C)c2c1[nH]c1ccccc12.O=S(=O)([O-])C(F)(F)F | 50
58 | CCc1c2nc3ccccc3c-2n(C)c2ccccc12 | 6.25
59 | C[n+]1c2ccccc2c(-c2ccccc2)c2[nH]c3ccccc3c21.O=S(=O)([O-])C(F)(F)F | 12.5
60 | c1ccc2nc3c(cc2c1)[nH]c1ccccc13 [QUINDOLINE] | 50

Test system: Trypanosoma cruzi
Assay: Antitrypanosomal activity against Trypanosoma cruzi amastigotes
Assay type: functional, organism-based
Conditions: not given

Row | SMILES | IC50 [µM]
61 | C[n+]1cccc2[nH]c3ccccc3c21.O=S(=O)([O-])C(F)(F)F | 199

Same assay, conditions: Trypanosoma cruzi

Row | SMILES | IC50 [µM]
62 | Clc1c2nc3ccccc3c-2[nH]c2ccccc12 | 6.7
63 | c1ccc(-c2c[nH]c3c4ccccc4nc-3c2)nc1 | 20.8
64 | Cn1c2c3ccccc3nc-2c(-c2ccccc2)c2ccccc21 | 0.34
65 | c1ccc(-c2c[nH]c3c4ccccc4nc-3c2)cc1 | 8.6
66 | CCc1cc[nH]c2c3ccccc3nc1-2 | 12.2
67 | Nc1ccccc1-c1cc[nH]c2c3ccccc3nc1-2 | 18.9
68 | O=C(c1c2nc3ccccc3c-2[nH]c2ccccc12)c1c2nc3ccccc3c-2[nH]c2ccccc12 | 5.7
69 | CCc1c2ccccc2[n+](C)c2c1[nH]c1ccccc12.O=S(=O)([O-])C(F)(F)F | 0.39
70 | CCc1c2nc3ccccc3c-2n(C)c2ccccc12 | 0.18
71 | c1ccc2nc(-c3c[nH]c4c5ccccc5nc-4c3)ccc2c1 | 3.3
72 | C[n+]1c2ccccc2c(-c2ccccc2)c2[nH]c3ccccc3c21.O=S(=O)([O-])C(F)(F)F | 0.88
73 | c1ccc2nc3c(cc2c1)[nH]c1ccccc13 [QUINDOLINE] | 14.2

Test system: Trypanosoma cruzi
Assay: Antitrypanosomal activity against Trypanosoma cruzi epimastigotes
Assay type: functional, organism-based
Conditions: not given

Row | SMILES | IC50 [µM]
74 | C[n+]1cccc2[nH]c3ccccc3c21.O=S(=O)([O-])C(F)(F)F | > 300

Same assay, conditions: Trypanosoma cruzi

Row | SMILES | IC50 [µM]
75 | Clc1c2nc3ccccc3c-2[nH]c2ccccc12 | 6.3
76 | c1ccc(-c2c[nH]c3c4ccccc4nc-3c2)nc1 | 49.8
77 | Cn1c2c3ccccc3nc-2c(-c2ccccc2)c2ccccc21 | 0.23
78 | CCc1cc[nH]c2c3ccccc3nc1-2 | 21.4
79 | Nc1ccccc1-c1cc[nH]c2c3ccccc3nc1-2 | 34.4
80 | O=C(c1c2nc3ccccc3c-2[nH]c2ccccc12)c1c2nc3ccccc3c-2[nH]c2ccccc12 | > 200
81 | CCc1c2ccccc2[n+](C)c2c1[nH]c1ccccc12.O=S(=O)([O-])C(F)(F)F | 0.34
82 | CCc1c2nc3ccccc3c-2n(C)c2ccccc12 | 3.2
83 | c1ccc2nc(-c3c[nH]c4c5ccccc5nc-4c3)ccc2c1 | 18.6
84 | C[n+]1c2ccccc2c(-c2ccccc2)c2[nH]c3ccccc3c21.O=S(=O)([O-])C(F)(F)F | 0.54
85 | c1ccc2nc3c(cc2c1)[nH]c1ccccc13 [QUINDOLINE] | 8.7

Test system: Trypanosoma cruzi
Assay: Index of selectivity was determined in Trypanosoma cruzi
Assay type: functional
Conditions: not given
In short: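 Ratio of IC50 on L6 cells to IC50 on intracellular amastigote proliferation of T. cruzi.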

Row | SMILES | IS
86 | Clc1c2nc3ccccc3c-2[nH]c2ccccc12 | 6.4
87 | c1ccc(-c2c[nH]c3c4ccccc4nc-3c2)nc1 | 9.8
88 | Cn1c2c3ccccc3nc-2c(-c2ccccc2)c2ccccc21 | 16.6
89 | c1ccc(-c2c[nH]c3c4ccccc4nc-3c2)cc1 | 4.3
90 | CCc1cc[nH]c2c3ccccc3nc1-2 | 3.7
91 | Nc1ccccc1-c1cc[nH]c2c3ccccc3nc1-2 | 0.9
92 | O=C(c1c2nc3ccccc3c-2[nH]c2ccccc12)c1c2nc3ccccc3c-2[nH]c2ccccc12 | 2.7
93 | CCc1c2ccccc2[n+](C)c2c1[nH]c1ccccc12.O=S(=O)([O-])C(F)(F)F | 17.4
94 | C[n+]1cccc2[nH]c3ccccc3c21.O=S(=O)([O-])C(F)(F)F | >1
95 | CCc1c2nc3ccccc3c-2n(C)c2ccccc12 | 33
96 | c1ccc2nc(-c3c[nH]c4c5ccccc5nc-4c3)ccc2c1 | 6.9
97 | C[n+]1c2ccccc2c(-c2ccccc2)c2[nH]c3ccccc3c21.O=S(=O)([O-])C(F)(F)F | 7.7
98 | c1ccc2nc3c(cc2c1)[nH]c1ccccc13 [QUINDOLINE] | 3.4

Test system: not listed separately
Assay: In vitro cytotoxicity against L6 cells
Conditions: not given

Row | SMILES | IC50 [µM]
99 | Clc1c2nc3ccccc3c-2[nH]c2ccccc12 | 43.2
